Results published in publication PMC10590554 (Drug Design, Development and Therapy, 2023).
Where “and” joins values, the source holds several entries; their conditions need not be identical. Equal values may be shown once. Read-outs that look alike come from different tables or passages of the source. Each block holds one molecule with its values, some of them ahead of it.

Assays:
[1] = after oral administration; cited from earlier work
[2] = Stability of erlotinib in rat plasma; type: in vitro ADME; conditions: various storage conditions, QC 8 and 800 ng/mL
How it was run: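 Blank rat plasma spiked with erlotinib QC at 8 and 800 ng/mL, five replicates per level. Held at room temperature 4 h, at −80°C for 60 days, or through 3 freeze-thaw cycles; processed samples held 4°C 24 h. Acetonitrile-tinidazole protein precipitation, then UPLC-MS/MS against a 5–1000 ng/mL 1/x²-weighted curve. Accuracy taken as measured/theoretical concentration ×100%.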

[3] = with flavoured water; cited from earlier work
[4] = cited from earlier work
[5] = type: in vivo, Sprague-Dawley rats; conditions: rats
How it was run: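 Male Sprague-Dawley rats (220–260 g), acclimatised one week, fasted 12 h with free water, n=7/group. Single dose of vehicle (0.5% CMC-Na), simvastatin 2 mg/kg or itraconazole 15 mg/kg, then erlotinib 12 mg/kg in 0.5% CMC-Na by oral gavage 30 min later. Tail-vein blood taken into heparin at 0–24 h; plasma assayed by UPLC-MS/MS with tinidazole IS. Mean ± SD; ANOVA with Dunnett; Tmax by Wilcoxon signed-rank.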

CYP3A4 = conditions: human microsomes and cDNA expressed human CYP enzymes; cited from earlier work
[6] = with ketoconazole (CYP3A4 inhibitor); cited from earlier work
[7] = co-administration with itraconazole; cited from earlier work
[8] = with itraconazole, humans; cited from earlier work
[9] = with itraconazole, rats; cited from earlier work
[10] = itraconazole group vs erlotinib alone group, P<0.05
[11] = itraconazole group vs erlotinib alone group, not significant
[12] = simvastatin group vs erlotinib alone group, P>0.05

Accuracy over all stability conditions [2]: 87.56–112.17%
increase of AUC ([5]; 15 mg/kg itraconazole with 12 mg/kg erlotinib vs erlotinib alone, P<0.05): 32.3%
decrease of CL/F [5, 10]: ~24.24% and 24.2%
increase of AUC0-t [5, 10]: approximately 32.32%
increase of AUC0-∞ [5, 10]: ~32.29%
increase of Cmax [5, 10]: ~33.54% and 33.5%
decrease of Vz/F [5, 11]: approximately 19.30%
increase of t1/2 [5, 11]: ~5.33%
AUC0-t, fold higher than erlotinib alone group ([5]; itraconazole group, P<0.05): approximately 1.32 fold
AUC0-∞, fold higher than erlotinib alone group ([5]; itraconazole group, P<0.05): approximately 1.32 fold
Cmax, fold higher than erlotinib alone group ([5]; itraconazole group, P<0.05): ~1.34 fold
decrease of CL/F [5, 12]: approximately 6.06%
increase of AUC0-∞ [5, 12]: ~9.50%
increase of Cmax [5, 12]: ~3.80%
increase of Vz/F [5, 12]: ~1.16%
increase of t1/2 [5, 12]: ~7.56%
Structure (SMILES): C#Cc1cccc(Nc2ncnc3cc(OCCOC)c(OCCOC)cc23)c1 [Erlotinib, erlotinib]
eliminated via urine and feces route [1]: 91%
increase of AUC of erlotinib [3]: 200%
increase of Cmax of erlotinib [3]: 95%
reduction of AUC of erlotinib ([4]; combined with tamoxifen vs single administration): 54%
share of metabolism by CYP3A4 (CYP3A4): 70%
increase of AUC of erlotinib [6]: 86%
increase of Cmax of erlotinib [6]: 102%

Structure (SMILES): N#CC1(c2ccc(NC(=O)c3cccnc3NCc3ccncc3)cc2)CCCC1 [apatinib]
reduction of CL/F of apatinib [7]: 40%

Structure (SMILES): CCc1nc(C(N)=O)c(Nc2ccc(N3CCC(N4CCN(C)CC4)CC3)c(OC)c2)nc1NC1CCOCC1 [gilteritinib]
increase of exposure of gilteritinib [8]: 2.2 fold
increase of exposure of gilteritinib [9]: 1.4 fold

Structure (SMILES): CC/C(=C(\c1ccccc1)c1ccc(OCCN(C)C)cc1)c1ccccc1 [tamoxifen]
increase of Cmax of tamoxifen ([4]; combined with erlotinib vs single administration): 46%
